pIC50, pKi: −log10 of the molar value.
Test system: not listed separately
Assay: Inhibition of wild type Human immunodeficiency virus protease expressed in Escherichia coli using ArgGlu(EDANS)SerGlnAsnTyrProIleValGlnLys(DABCYL)Arg as substrate preincubated with compound for 0.5 to 1 min measured by fluorometric analysis at pH 6.5
Settings: not given

With CC(C)CNC=C1C(=O)Nc2ccc(S(=O)(=O)N(CC(C)C)C[C@@H](O)[C@H](Cc3ccccc3)NC(=O)O[C@H]3CO[C@H]4OCC[C@H]43)cc21 (mixture of isomers) as the molecule, how does the pKi read?
Its pKi is over 10.00.

With CC(N)=C1C(=O)Nc2ccc(S(=O)(=O)N(CC(C)C)C[C@@H](O)[C@H](Cc3ccccc3)NC(=O)O[C@H]3CO[C@H]4OCC[C@H]43)cc21 (mixture of isomers) as the molecule, how does the pKi read?
The pKi was over 10.00.

With CNC(C)=C1C(=O)Nc2ccc(S(=O)(=O)N(CC(C)C)C[C@@H](O)[C@H](Cc3ccccc3)NC(=O)O[C@H]3CO[C@H]4OCC[C@H]43)cc21 (mixture of isomers) as the molecule, how does the pKi read?
Its pKi is over 10.00.

Test system: not listed separately
Assay: Inhibition of Human immunodeficiency virus protease M9 mutant expressed in Escherichia coli using ArgGlu(EDANS)SerGlnAsnTyrProIleValGlnLys(DABCYL)Arg as substrate preincubated with compound for 0.5 to 1 min measured by fluorometric analysis at pH 6.5
Settings: not given

With CC(C)CNC=C1C(=O)Nc2ccc(S(=O)(=O)N(CC(C)C)C[C@@H](O)[C@H](Cc3ccccc3)NC(=O)O[C@H]3CO[C@H]4OCC[C@H]43)cc21 (mixture of isomers) as the molecule, how does the pKi read?
The pKi was over 9.52.

With CC(N)=C1C(=O)Nc2ccc(S(=O)(=O)N(CC(C)C)C[C@@H](O)[C@H](Cc3ccccc3)NC(=O)O[C@H]3CO[C@H]4OCC[C@H]43)cc21 (mixture of isomers) as the molecule, how does the pKi read?
Its pKi is over 9.52.

With CNC(C)=C1C(=O)Nc2ccc(S(=O)(=O)N(CC(C)C)C[C@@H](O)[C@H](Cc3ccccc3)NC(=O)O[C@H]3CO[C@H]4OCC[C@H]43)cc21 (mixture of isomers) as the molecule, how does the pKi read?
The pKi was over 9.52.

Test system: not listed separately
Assay: Inhibition of Human immunodeficiency virus protease M10 mutant expressed in Escherichia coli using ArgGlu(EDANS)SerGlnAsnTyrProIleValGlnLys(DABCYL)Arg as substrate preincubated with compound for 0.5 to 1 min measured by fluorometric analysis at pH 6.5
Settings: not given

With CC(C)CNC=C1C(=O)Nc2ccc(S(=O)(=O)N(CC(C)C)C[C@@H](O)[C@H](Cc3ccccc3)NC(=O)O[C@H]3CO[C@H]4OCC[C@H]43)cc21 (mixture of isomers) as the molecule, how does the pKi read?
Its pKi is over 9.00.

With CC(N)=C1C(=O)Nc2ccc(S(=O)(=O)N(CC(C)C)C[C@@H](O)[C@H](Cc3ccccc3)NC(=O)O[C@H]3CO[C@H]4OCC[C@H]43)cc21 (mixture of isomers) as the molecule, how does the pKi read?
The pKi was over 9.00.

With CNC(C)=C1C(=O)Nc2ccc(S(=O)(=O)N(CC(C)C)C[C@@H](O)[C@H](Cc3ccccc3)NC(=O)O[C@H]3CO[C@H]4OCC[C@H]43)cc21 (mixture of isomers) as the molecule, how does the pKi read?
The pKi was over 9.00.

Test system: Human immunodeficiency virus 1
Assay: Antiviral activity against Human immunodeficiency virus 1 HXB2 expressing wild type protease infected in human MT4 cells after 5 days by MTT assay
Type: functional, organism-based
Settings: Human immunodeficiency virus 1, HXB2, MT4, 120 h

With CC(C)CNC=C1C(=O)Nc2ccc(S(=O)(=O)N(CC(C)C)C[C@@H](O)[C@H](Cc3ccccc3)NC(=O)O[C@H]3CO[C@H]4OCC[C@H]43)cc21 (mixture of isomers) as the molecule, how does the pIC50 read?
Its pIC50 is 8.12.

With CC(N)=C1C(=O)Nc2ccc(S(=O)(=O)N(CC(C)C)C[C@@H](O)[C@H](Cc3ccccc3)NC(=O)O[C@H]3CO[C@H]4OCC[C@H]43)cc21 (mixture of isomers) as the molecule, how does the pIC50 read?
Its pIC50 is 7.19.

With CNC(C)=C1C(=O)Nc2ccc(S(=O)(=O)N(CC(C)C)C[C@@H](O)[C@H](Cc3ccccc3)NC(=O)O[C@H]3CO[C@H]4OCC[C@H]43)cc21 (mixture of isomers) as the molecule, how does the pIC50 read?
Its pIC50 is 8.00.

Test system: Human immunodeficiency virus 1
Assay: Antiviral activity against Human immunodeficiency virus 1 HXB2 expressing protease M8 mutant infected in human MT4 cells after 5 days by MTT assay
Type: functional, organism-based
Settings: Human immunodeficiency virus 1, HXB2, MT4, 120 h

With CC(C)CNC=C1C(=O)Nc2ccc(S(=O)(=O)N(CC(C)C)C[C@@H](O)[C@H](Cc3ccccc3)NC(=O)O[C@H]3CO[C@H]4OCC[C@H]43)cc21 (mixture of isomers) as the molecule, how does the pIC50 read?
Its pIC50 is 7.80.

With CC(N)=C1C(=O)Nc2ccc(S(=O)(=O)N(CC(C)C)C[C@@H](O)[C@H](Cc3ccccc3)NC(=O)O[C@H]3CO[C@H]4OCC[C@H]43)cc21 (mixture of isomers) as the molecule, how does the pIC50 read?
Its pIC50 is 7.15.

With CNC(C)=C1C(=O)Nc2ccc(S(=O)(=O)N(CC(C)C)C[C@@H](O)[C@H](Cc3ccccc3)NC(=O)O[C@H]3CO[C@H]4OCC[C@H]43)cc21 (mixture of isomers) as the molecule, how does the pIC50 read?
Its pIC50 is 7.54.

Test system: Human immunodeficiency virus 1
Assay: Antiviral activity against Human immunodeficiency virus 1 HXB2 expressing protease M9 mutant infected in human MT4 cells after 5 days by MTT assay
Type: functional, organism-based
Settings: Human immunodeficiency virus 1, HXB2, MT4, 120 h

With CC(C)CNC=C1C(=O)Nc2ccc(S(=O)(=O)N(CC(C)C)C[C@@H](O)[C@H](Cc3ccccc3)NC(=O)O[C@H]3CO[C@H]4OCC[C@H]43)cc21 (mixture of isomers) as the molecule, how does the pIC50 read?
The pIC50 was 8.02.

With CC(N)=C1C(=O)Nc2ccc(S(=O)(=O)N(CC(C)C)C[C@@H](O)[C@H](Cc3ccccc3)NC(=O)O[C@H]3CO[C@H]4OCC[C@H]43)cc21 (mixture of isomers) as the molecule, how does the pIC50 read?
The pIC50 was 7.22.

With CNC(C)=C1C(=O)Nc2ccc(S(=O)(=O)N(CC(C)C)C[C@@H](O)[C@H](Cc3ccccc3)NC(=O)O[C@H]3CO[C@H]4OCC[C@H]43)cc21 (mixture of isomers) as the molecule, how does the pIC50 read?
Its pIC50 is 7.77.

Test system: Human immunodeficiency virus 1
Assay: Antiviral activity against Human immunodeficiency virus 1 HXB2 expressing protease M10 mutant infected in human MT4 cells after 5 days by MTT assay
Type: functional, organism-based
Settings: Human immunodeficiency virus 1, HXB2, MT4, 120 h

With CC(C)CNC=C1C(=O)Nc2ccc(S(=O)(=O)N(CC(C)C)C[C@@H](O)[C@H](Cc3ccccc3)NC(=O)O[C@H]3CO[C@H]4OCC[C@H]43)cc21 (mixture of isomers) as the molecule, how does the pIC50 read?
Its pIC50 is 7.48.

With CC(N)=C1C(=O)Nc2ccc(S(=O)(=O)N(CC(C)C)C[C@@H](O)[C@H](Cc3ccccc3)NC(=O)O[C@H]3CO[C@H]4OCC[C@H]43)cc21 (mixture of isomers) as the molecule, how does the pIC50 read?
The pIC50 was 7.22.

With CNC(C)=C1C(=O)Nc2ccc(S(=O)(=O)N(CC(C)C)C[C@@H](O)[C@H](Cc3ccccc3)NC(=O)O[C@H]3CO[C@H]4OCC[C@H]43)cc21 (mixture of isomers) as the molecule, how does the pIC50 read?
Its pIC50 is 7.25.

Test system: Human immunodeficiency virus 1
Assay: Antiviral activity against Human immunodeficiency virus 1 HXB2 expressing protease M3 mutant infected in human MT4 cells after 5 days by MTT assay
Type: functional, organism-based
Settings: Human immunodeficiency virus 1, HXB2, MT4, 120 h
In short: (§1)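 MT-4 cells (AIDS Research and Reference Reagent Program) exposed to 50% tissue culture infective doses (TCID₅₀) of virus with various concentrations of test compound for 5 days. MTT solution then added and absorbance measured. Mutant strains carry 10–17 resistance mutations with phenotypic resistance to marketed PIs; all include I84V except M7. IC₅₀ reported.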

With CC(C)CNC=C1C(=O)Nc2ccc(S(=O)(=O)N(CC(C)C)C[C@@H](O)[C@H](Cc3ccccc3)NC(=O)O[C@H]3CO[C@H]4OCC[C@H]43)cc21 (mixture of isomers) as the molecule, how does the pIC50 read?
The pIC50 was 8.10.

With CC(N)=C1C(=O)Nc2ccc(S(=O)(=O)N(CC(C)C)C[C@@H](O)[C@H](Cc3ccccc3)NC(=O)O[C@H]3CO[C@H]4OCC[C@H]43)cc21 (mixture of isomers) as the molecule, how does the pIC50 read?
Its pIC50 is 7.15.

With CNC(C)=C1C(=O)Nc2ccc(S(=O)(=O)N(CC(C)C)C[C@@H](O)[C@H](Cc3ccccc3)NC(=O)O[C@H]3CO[C@H]4OCC[C@H]43)cc21 (mixture of isomers) as the molecule, how does the pIC50 read?
Its pIC50 is 7.92.

Test system: Human immunodeficiency virus 1
Assay: Antiviral activity against Human immunodeficiency virus 1 HXB2 expressing protease M4 mutant infected in human MT4 cells after 5 days by MTT assay
Type: functional, organism-based
Settings: Human immunodeficiency virus 1, HXB2, MT4, 120 h
In short: as §1

With CC(C)CNC=C1C(=O)Nc2ccc(S(=O)(=O)N(CC(C)C)C[C@@H](O)[C@H](Cc3ccccc3)NC(=O)O[C@H]3CO[C@H]4OCC[C@H]43)cc21 (mixture of isomers) as the molecule, how does the pIC50 read?
Its pIC50 is 7.82.

With CC(N)=C1C(=O)Nc2ccc(S(=O)(=O)N(CC(C)C)C[C@@H](O)[C@H](Cc3ccccc3)NC(=O)O[C@H]3CO[C@H]4OCC[C@H]43)cc21 (mixture of isomers) as the molecule, how does the pIC50 read?
Its pIC50 is 7.15.

With CNC(C)=C1C(=O)Nc2ccc(S(=O)(=O)N(CC(C)C)C[C@@H](O)[C@H](Cc3ccccc3)NC(=O)O[C@H]3CO[C@H]4OCC[C@H]43)cc21 (mixture of isomers) as the molecule, how does the pIC50 read?
The pIC50 was 7.80.

Test system: Human immunodeficiency virus 1
Assay: Antiviral activity against Human immunodeficiency virus 1 HXB2 expressing protease M5 mutant infected in human MT4 cells after 5 days by MTT assay
Type: functional, organism-based
Settings: Human immunodeficiency virus 1, HXB2, MT4, 120 h
In short: as §1

With CC(C)CNC=C1C(=O)Nc2ccc(S(=O)(=O)N(CC(C)C)C[C@@H](O)[C@H](Cc3ccccc3)NC(=O)O[C@H]3CO[C@H]4OCC[C@H]43)cc21 (mixture of isomers) as the molecule, how does the pIC50 read?
Its pIC50 is 8.05.

With CC(N)=C1C(=O)Nc2ccc(S(=O)(=O)N(CC(C)C)C[C@@H](O)[C@H](Cc3ccccc3)NC(=O)O[C@H]3CO[C@H]4OCC[C@H]43)cc21 (mixture of isomers) as the molecule, how does the pIC50 read?
Its pIC50 is 7.12.

With CNC(C)=C1C(=O)Nc2ccc(S(=O)(=O)N(CC(C)C)C[C@@H](O)[C@H](Cc3ccccc3)NC(=O)O[C@H]3CO[C@H]4OCC[C@H]43)cc21 (mixture of isomers) as the molecule, how does the pIC50 read?
The pIC50 was 7.74.

Test system: Human immunodeficiency virus 1
Assay: Antiviral activity against Human immunodeficiency virus 1 HXB2 expressing protease M6 mutant infected in human MT4 cells after 5 days by MTT assay
Type: functional, organism-based
Settings: Human immunodeficiency virus 1, HXB2, MT4, 120 h
In short: as §1

With CC(C)CNC=C1C(=O)Nc2ccc(S(=O)(=O)N(CC(C)C)C[C@@H](O)[C@H](Cc3ccccc3)NC(=O)O[C@H]3CO[C@H]4OCC[C@H]43)cc21 (mixture of isomers) as the molecule, how does the pIC50 read?
Its pIC50 is 8.05.

With CC(N)=C1C(=O)Nc2ccc(S(=O)(=O)N(CC(C)C)C[C@@H](O)[C@H](Cc3ccccc3)NC(=O)O[C@H]3CO[C@H]4OCC[C@H]43)cc21 (mixture of isomers) as the molecule, how does the pIC50 read?
The pIC50 was 7.19.

With CNC(C)=C1C(=O)Nc2ccc(S(=O)(=O)N(CC(C)C)C[C@@H](O)[C@H](Cc3ccccc3)NC(=O)O[C@H]3CO[C@H]4OCC[C@H]43)cc21 (mixture of isomers) as the molecule, how does the pIC50 read?
The pIC50 was 7.70.

Test system: Human immunodeficiency virus 1
Assay: Antiviral activity against Human immunodeficiency virus 1 HXB2 expressing protease M7 mutant infected in human MT4 cells after 5 days by MTT assay
Type: functional, organism-based
Settings: Human immunodeficiency virus 1, HXB2, MT4, 120 h
In short: as §1

With CC(C)CNC=C1C(=O)Nc2ccc(S(=O)(=O)N(CC(C)C)C[C@@H](O)[C@H](Cc3ccccc3)NC(=O)O[C@H]3CO[C@H]4OCC[C@H]43)cc21 (mixture of isomers) as the molecule, how does the pIC50 read?
The pIC50 was 8.68.

With CC(N)=C1C(=O)Nc2ccc(S(=O)(=O)N(CC(C)C)C[C@@H](O)[C@H](Cc3ccccc3)NC(=O)O[C@H]3CO[C@H]4OCC[C@H]43)cc21 (mixture of isomers) as the molecule, how does the pIC50 read?
The pIC50 was 7.52.

With CNC(C)=C1C(=O)Nc2ccc(S(=O)(=O)N(CC(C)C)C[C@@H](O)[C@H](Cc3ccccc3)NC(=O)O[C@H]3CO[C@H]4OCC[C@H]43)cc21 (mixture of isomers) as the molecule, how does the pIC50 read?
Its pIC50 is 8.30.

Reference: ChEMBL document CHEMBL2057112, “Enamino-oxindole HIV protease inhibitors” (Bioorg Med Chem Lett, 2012)
